From PubChem BioAssay AID651931 (Vanderbilt Specialized Chemistry Center, 2012)
Calls of active or inactive are those of the source. How the calls were made is not given here.

Target: Muscarinic acetylcholine receptor M3 (Rattus norvegicus) (UniProt P08483)
Assay: M3 receptor potentiation by M5-directed compounds, selectivity assay for M5 PAM discovery project, CHO cells, rat M3, calcium flux (AID 651931)
In short: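 material = Fluo-4-loaded stable M3 CHO-K1 cells | also added = acetylcholine, EC20 | compound = 0.3% final DMSO | signal = Fluo-4 calcium flux | medium = HBSS, pH 7.4, plus 2.5 mM probenecid and 20 mM HEPES | read-out basis = % of maximal ACh response | incubation = dye load 45-60 min, 1.5 min compound, 50 s ACh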

Sequence of Muscarinic acetylcholine receptor M3 (Rattus norvegicus) (P08483 whole entry, looked up): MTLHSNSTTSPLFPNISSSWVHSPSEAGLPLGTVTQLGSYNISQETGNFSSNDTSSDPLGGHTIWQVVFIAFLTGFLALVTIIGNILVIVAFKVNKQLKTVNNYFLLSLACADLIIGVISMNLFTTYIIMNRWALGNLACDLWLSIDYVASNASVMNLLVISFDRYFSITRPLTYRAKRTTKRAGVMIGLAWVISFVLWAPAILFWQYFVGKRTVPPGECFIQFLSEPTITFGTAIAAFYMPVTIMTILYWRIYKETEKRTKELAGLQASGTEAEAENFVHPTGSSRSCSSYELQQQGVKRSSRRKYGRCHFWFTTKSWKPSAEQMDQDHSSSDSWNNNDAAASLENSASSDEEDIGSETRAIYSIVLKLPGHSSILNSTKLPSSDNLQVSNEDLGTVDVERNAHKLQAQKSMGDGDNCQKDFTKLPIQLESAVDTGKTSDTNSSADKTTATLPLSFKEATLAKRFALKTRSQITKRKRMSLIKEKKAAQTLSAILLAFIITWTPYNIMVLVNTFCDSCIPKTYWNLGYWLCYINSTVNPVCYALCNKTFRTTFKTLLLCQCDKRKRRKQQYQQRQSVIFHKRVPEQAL

`O=C1C(=O)N(CCOc2ccccc2)c2ccc(OC(F)(F)F)cc21` was tested, and the outcome was “inactive”.
